# Reference: ChEMBL document CHEMBL4715736, “Identification of anticancer agents based on the thieno[2,3-b]pyridine and 1H-pyrazole molecular scaffolds” (2016)
# Columns and labels:
# Format in all cases: functional
# SK-OV-3 = assay: Growth inhibition of human SK-OV-3 cells assessed as cell growth at 0.1 uM incubated for 48 hrs by sulforhodamine B assay relative to control; settings: read-out: Activity
# Hs-578T [1] = assay: Growth inhibition of human Hs-578T cells assessed as cell growth at 1 uM incubated for 48 hrs by sulforhodamine B assay relative to control; settings: read-out: Activity
# OVCAR-4 = assay: Growth inhibition of human OVCAR-4 cells assessed as cell growth at 0.1 uM incubated for 48 hrs by sulforhodamine B assay relative to control; settings: read-out: Activity
# OVCAR-3 = assay: Growth inhibition of human OVCAR-3 cells assessed as cell growth at 0.1 uM incubated for 48 hrs by sulforhodamine B assay relative to control; settings: read-out: Activity
# Hs-578T [2] = assay: Growth inhibition of human Hs-578T cells incubated for 48 hrs by sulforhodamine B assay
# In short: (§1)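 NCI60 panel at the NCI Developmental Therapeutics Program. Only compounds active in the 10 µM screen went to dose-response testing. GI50, the concentration giving 50% of maximal inhibition of proliferation, and TGI, the concentration giving total growth inhibition, were derived from the dose-response curves.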
# SW-620 [3] = assay: Growth inhibition of human SW-620 cells assessed as cell growth at 100 uM incubated for 48 hrs by sulforhodamine B assay relative to control; settings: read-out: Activity
# KM12 = assay: Growth inhibition of human KM12 cells incubated for 48 hrs by sulforhodamine B assay; in short: as §1
# DU-145 [4] = assay: Growth inhibition of human DU-145 cells incubated for 48 hrs by sulforhodamine B assay
# In short: (§2)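 NCI Developmental Therapeutics Program NCI60 panel. Compounds that were active in the 10 µM one-dose screen went on to dose–response testing. Growth at each concentration is expressed relative to untreated control (100%). GI50 (concentration giving 50% of maximal inhibition of proliferation) and TGI (concentration giving total growth inhibition) were derived from the curves.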
# T47D = assay: Growth inhibition of human T47D cells assessed as cell growth at 100 uM incubated for 48 hrs by sulforhodamine B assay relative to control; settings: read-out: Activity
# NCI-H460 = assay: Growth inhibition of human NCI-H460 cells assessed as cell growth at 0.1 uM incubated for 48 hrs by sulforhodamine B assay relative to control; settings: read-out: Activity
# MDA-MB-231 = assay: Growth inhibition of human MDA-MB-231 cells assessed as cell growth at 100 uM incubated for 48 hrs by sulforhodamine B assay relative to control; settings: read-out: Activity
# HOP-62 = assay: Growth inhibition of human HOP-62 cells assessed as cell growth at 100 uM incubated for 48 hrs by sulforhodamine B assay relative to control; settings: read-out: Activity
# IGROV-1 = assay: Growth inhibition of human IGROV-1 cells incubated for 48 hrs by sulforhodamine B assay; in short: as §1
# A549 [5] = assay: Growth inhibition of human A549/ATCC cells assessed as cell growth at 100 uM incubated for 48 hrs by sulforhodamine B assay relative to control; settings: read-out: Activity; in short: as §2
# MDA-MB-435 = assay: Growth inhibition of human MDA-MB-435 cells assessed as cell growth at 0.1 uM incubated for 48 hrs by sulforhodamine B assay relative to control; settings: read-out: Activity
# NCI/ADR-RES = assay: Growth inhibition of human NCI/ADR-RES cells assessed as cell growth at 100 uM incubated for 48 hrs by sulforhodamine B assay relative to control; settings: read-out: Activity
# SNB-19 = assay: Growth inhibition of human SNB-19 cells assessed as cell growth at 1 uM incubated for 48 hrs by sulforhodamine B assay relative to control; settings: read-out: Activity
# SW-620 [6] = assay: Growth inhibition of human SW-620 cells assessed as cell growth at 1 uM incubated for 48 hrs by sulforhodamine B assay relative to control; settings: read-out: Activity
# SK-MEL-5 = assay: Growth inhibition of human SK-MEL-5 cells incubated for 48 hrs by sulforhodamine B assay
# In short: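 NCI DTP 60-line human tumour panel. Dose-response curves were run only for ligands active in the initial 10 µM screen. GI50 (concentration giving 50% of maximal inhibition of proliferation) and TGI (concentration giving total growth inhibition) were derived from these curves.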
# CAKI-1 = assay: Growth inhibition of human CAKI-1 cells assessed as cell growth at 100 uM incubated for 48 hrs by sulforhodamine B assay relative to control; settings: read-out: Activity; in short: as §2
# MOLT-4 = assay: Growth inhibition of human MOLT-4 cells assessed as cell growth at 0.1 uM incubated for 48 hrs by sulforhodamine B assay relative to control; settings: read-out: Activity
# OVCAR-5 = assay: Growth inhibition of human OVCAR-5 cells assessed as cell growth at 0.01 uM incubated for 48 hrs by sulforhodamine B assay relative to control; settings: read-out: Activity
# Malme-3M [7] = assay: Growth inhibition of human Malme-3M cells assessed as cell growth at 100 uM incubated for 48 hrs by sulforhodamine B assay relative to control; settings: read-out: Activity
# TK-10 [8] = assay: Growth inhibition of human TK-10 cells assessed as cell growth at 0.01 uM incubated for 48 hrs by sulforhodamine B assay relative to control; settings: read-out: Activity
# NCI-H226 = assay: Growth inhibition of human NCI-H226 cells incubated for 48 hrs by sulforhodamine B assay; in short: as §1
# ACHN = assay: Growth inhibition of human ACHN cells assessed as cell growth at 0.1 uM incubated for 48 hrs by sulforhodamine B assay relative to control; settings: read-out: Activity
# A549 [9] = assay: Growth inhibition of human A549/ATCC cells assessed as cell growth at 0.01 uM incubated for 48 hrs by sulforhodamine B assay relative to control; settings: read-out: Activity; in short: as §2
# BT-549 = assay: Growth inhibition of human BT-549 cells assessed as cell growth at 100 uM incubated for 48 hrs by sulforhodamine B assay relative to control; settings: read-out: Activity
# HOP-92 [10] = assay: Growth inhibition of human HOP-92 cells assessed as cell growth at 0.1 uM incubated for 48 hrs by sulforhodamine B assay relative to control; settings: read-out: Activity
# DU-145 [11] = assay: Growth inhibition of human DU-145 cells assessed as cell growth at 1 uM incubated for 48 hrs by sulforhodamine B assay relative to control; settings: read-out: Activity; in short: as §2
# HOP-92 [12] = assay: Growth inhibition of human HOP-92 cells assessed as cell growth at 100 uM incubated for 48 hrs by sulforhodamine B assay relative to control; settings: read-out: Activity
# Malme-3M [13] = assay: Growth inhibition of human Malme-3M cells assessed as cell growth at 1 uM incubated for 48 hrs by sulforhodamine B assay relative to control; settings: read-out: Activity
# TK-10 [14] = assay: Growth inhibition of human TK-10 cells assessed as cell growth at 1 uM incubated for 48 hrs by sulforhodamine B assay relative to control; settings: read-out: Activity
# M14 = assay: Growth inhibition of human M14 cells assessed as cell growth at 1 uM incubated for 48 hrs by sulforhodamine B assay relative to control; settings: read-out: Activity
# [15] = read-out: LC50 (the source's name)
compound,measurement,setting,value
Cc1cc(C)c(NC(=O)c2sc3nc4c(cc3c2N)CN(Cc2ccccc2)CC4)c(C)c1,growth at 0.1 µM,SK-OV-3,98%
same,growth at 1 µM,Hs-578T [1],76%
same,growth at 0.1 µM,OVCAR-4,94%
same,growth at 0.1 µM,OVCAR-3,105%
same,GI50,Hs-578T [2],2.66 µM
same,TGI,Hs-578T [2],65.9 µM
same,CC50,Hs-578T [2]; [15],> 100 µM
same,growth at 100 µM,SW-620 [3],-43%
same,GI50,KM12,3.26 µM
same,LC50,KM12,> 100 µM
same,TGI,KM12,43.1 µM
same,GI50,DU-145 [4],2.62 µM
same,TGI,DU-145 [4],7.65 µM
same,CC50,DU-145 [4]; [15],> 100 µM
same,growth at 100 µM,T47D,1%
same,growth at 0.1 µM,NCI-H460,103%
same,growth at 100 µM,MDA-MB-231,-11%
same,growth at 100 µM,HOP-62,7%
same,GI50,IGROV-1,6.54 µM
same,LC50,IGROV-1,> 100 µM
same,TGI,IGROV-1,> 100 µM
same,growth at 100 µM,A549 [5],13%
same,growth at 0.1 µM,MDA-MB-435,96%
same,growth at 100 µM,NCI/ADR-RES,-11%
same,growth at 1 µM,SNB-19,87%
same,growth at 1 µM,SW-620 [6],76%
same,GI50,SK-MEL-5,1.47 µM
same,LC50,SK-MEL-5,> 100 µM
same,TGI,SK-MEL-5,11.5 µM
same,growth at 100 µM,CAKI-1,4%
same,growth at 0.1 µM,MOLT-4,98%
same,growth at 0.01 µM,OVCAR-5,90%
same,growth at 100 µM,Malme-3M [7],-17%
same,growth at 0.01 µM,TK-10 [8],103%
same,GI50,NCI-H226,4.69 µM
same,TGI,NCI-H226,> 100 µM
same,CC50,NCI-H226; [15],> 100 µM
same,growth at 0.1 µM,ACHN,100%
same,growth at 0.01 µM,A549 [9],96%
same,growth at 100 µM,BT-549,-9%
same,growth at 0.1 µM,HOP-92 [10],70%
same,growth at 1 µM,DU-145 [11],95%
same,growth at 100 µM,HOP-92 [12],-7%
same,growth at 1 µM,Malme-3M [13],76%
same,growth at 1 µM,TK-10 [14],95%
same,growth at 1 µM,M14,78%
